Measurements published in PMC2788666 (Journal of medicinal chemistry, 2009).
Entries after “also recorded” stand apart in the source; their conditions may differ. Like-named read-outs stand apart in the source and are kept apart here.

Tests used:
[1] = biological target: T1, μ opioid receptor (Homo sapiens, UniProt P35372); assay: [35S]GTPγS binding mediated by the μ opioid receptor, agonist effects; type: biochemical; settings: for Emax (% stimulation) ± S.E.M., Mu Agonist Effects: CHO cells expressing μ opioid receptor; for Functional Activity at μ opioid receptor: [35S]GTPγS binding
[2] = biological target: T2, κ opioid receptor (Homo sapiens, UniProt P41145); assay: [35S]GTPγS binding mediated by the kappa opioid receptor, agonist effects; type: biochemical; settings: for Functional activity at κ opioid receptor: [35S]GTPγS binding
Method in brief: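 CHO cells expressing κ opioid receptor were incubated with test compound at 12 concentrations, and agonist-stimulated [35S]GTPγS binding was measured. EC50 and maximal stimulation (% stimulation) are reported with S.E.M.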

[3] = biological target: T2, κ opioid receptor; assay: [35S]GTPγS binding mediated by the kappa opioid receptor, antagonist effects; type: biochemical; settings: for IC50 (nM) ± S.E.M., Kappa Antagonist Effects: binding stimulated with 100 nM U50,488; for Imax (% inhibition) ± S.E.M., Kappa Antagonist Effects: binding stimulated with 100 nM U50,488, set at 100% control
Method in brief: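 Antagonist mode in CHO cells expressing κ opioid receptor: [35S]GTPγS binding was stimulated with 100 nM U50,488, taken as 100% control binding. Inhibition of this stimulated binding by test compound was measured, and IC50 and maximal inhibition (% inhibition) are reported with S.E.M.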

[4] = biological target: T2, κ opioid receptor; settings: ratio of Ki values, κ = 1; ref [2]; cited from earlier work
[5] = pH 7.4; ref [8]; cited from earlier work
[6] = biological target: T2, κ opioid receptor; assay: Opioid binding to κ receptor, [3H]U69,593, CHO membranes; settings: for Selectivity μ/δ/κ: ratio of Ki values, κ = 1; for times less active than unsubstituted C10 bivalent ligand 10 at the κ receptor: binding affinity versus 10
Method in brief: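 Membranes from CHO cells stably expressing human κ opioid receptor were incubated 60 min at 25 °C in 50 mM Tris-HCl pH 7.5 with 1 nM (final) [3H]U69,593. […] Samples were filtered on glass-fibre filters presoaked ≥30 min in 0.1% polyethylenimine, washed three times with cold Tris buffer, and counted by scintillation. IC50 came from a log-probit least-squares fit, Ki from IC50/(1+S), and ratios from Ki values.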

[7] = biological target: T1, μ opioid receptor; assay: [35S]GTPγS binding mediated by the μ opioid receptor, antagonist effects; type: biochemical; settings: binding stimulated with 200 nM DAMGO; for Imax (% inhibition) ± S.E.M., Mu Antagonist Effects: set at 100% control

T1 sequence (P35372 whole entry): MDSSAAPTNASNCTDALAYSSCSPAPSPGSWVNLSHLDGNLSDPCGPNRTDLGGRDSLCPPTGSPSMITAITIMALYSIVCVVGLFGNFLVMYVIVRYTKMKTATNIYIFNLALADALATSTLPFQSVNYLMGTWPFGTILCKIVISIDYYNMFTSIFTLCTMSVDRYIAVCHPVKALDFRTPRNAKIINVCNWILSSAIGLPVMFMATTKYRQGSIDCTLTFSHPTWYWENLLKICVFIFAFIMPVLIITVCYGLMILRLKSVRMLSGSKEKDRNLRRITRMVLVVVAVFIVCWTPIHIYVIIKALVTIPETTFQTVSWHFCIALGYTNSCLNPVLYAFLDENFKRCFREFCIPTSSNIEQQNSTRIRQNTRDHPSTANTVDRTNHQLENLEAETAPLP
T2 sequence (P41145 whole entry): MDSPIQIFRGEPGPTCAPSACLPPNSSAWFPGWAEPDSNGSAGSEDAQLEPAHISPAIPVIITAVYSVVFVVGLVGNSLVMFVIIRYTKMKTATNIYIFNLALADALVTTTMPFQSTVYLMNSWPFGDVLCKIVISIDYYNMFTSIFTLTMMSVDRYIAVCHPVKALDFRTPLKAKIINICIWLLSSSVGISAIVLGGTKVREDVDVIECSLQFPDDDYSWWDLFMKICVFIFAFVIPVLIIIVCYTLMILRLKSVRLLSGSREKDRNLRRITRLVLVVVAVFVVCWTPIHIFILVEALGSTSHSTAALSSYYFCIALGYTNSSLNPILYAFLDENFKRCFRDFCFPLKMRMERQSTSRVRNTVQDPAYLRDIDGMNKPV

SMILES | Emax (% stimulation) ± S.E.M., Mu Agonist Effects [1] [% stimulation] | Functional Activity at μ opioid receptor [1] | Functional activity at κ opioid receptor [2] | IC50 (nM) ± S.E.M., Kappa Antagonist Effects [3] | Imax (% inhibition) ± S.E.M., Kappa Antagonist Effects [3] | Selectivity μ/δ/κ [4] | times more stable than mono phenyl succinate [5] [times] | Selectivity μ/δ/κ [6] | IC50 (nM) ± S.E.M., Mu Antagonist Effects [7] | Imax (% inhibition) ± S.E.M., Mu Antagonist Effects [7] | times less active than unsubstituted C10 bivalent ligand 10 at the κ receptor [6] | Emax (% stimulation) ± S.E.M., Kappa Agonist Effects ([2]; CHO cells expressing κ opioid receptor) [% stimulation]
O=C(CCCCCCCCC(=O)Oc1ccc2c(c1)[C@@]13CCCC[C@H]1[C@@H](C2)N(CC1CCC1)CC3)Oc1ccc2c(c1)[C@@]13CCCC[C@H]1[C@@H](C2)N(CC1CCC1)CC3 [compound 10, reference compound] | 51 ± 6.5 | Partial Agonist | Agonist | No inhibition | No inhibition | 2/90/1 | – | – | – | – | – | –
CC(CC(=O)Oc1ccccc1)C(=O)O (stereo not drawn) [mono phenyl ester of 2-methylsuccinic acid] | – | – | – | – | – | – | 43 | – | – | – | – | –
CC(CCCCCCC(C)C(=O)Oc1ccc2c(c1)[C@@]13CCCC[C@H]1[C@@H](C2)N(CC1CCC1)CC3)C(=O)O (stereo partly drawn) [7a, 2,9-Dimethyldecanedioic acid 10-((−)-N-cyclobutylmethylmorphinan-3-yl) ester] | – | Partial Agonist | κ agonists; also recorded: Agonist | No inhibition | No inhibition | – | – | 1/48/1 | – | – | – | –
CC(C)(CCCCCCC(C)(C)C(=O)Oc1ccc2c(c1)[C@@]13CCCC[C@H]1[C@@H](C2)N(CC1CCC1)CC3)C(=O)O [7b, 2,2,9,9-Tetramethyldecanedioic acid 10-((−)-N-cyclobutylmethylmorphinan-3-yl) ester] | – | – | – | – | – | – | – | 3/22/1 | – | – | – | –
O=C(O)CCCCCCCCC(=O)Oc1ccc2c(c1)[C@@]13CCCC[C@H]1[C@@H](C2)N(CC1CCC1)CC3 [compound 9, reference compound] | – | full μ agonist | κ agonists; also recorded: full agonist | No inhibition | No inhibition | – | – | – | No inhibition | No inhibition | – | –
CC(C)(CCCCCCC(C)(C)C(=O)Oc1ccc2c(c1)[C@@]13CCCC[C@H]1[C@@H](C2)N(CC1CCC1)CC3)C(=O)Oc1ccc2c(c1)[C@@]13CCCC[C@H]1[C@@H](C2)N(CC1CCC1)CC3 [4b, Bis((−)-N-cyclobutylmethylmorphinan-3-yl) 2,2,9,9-tetramethyldecanedioate] | – | Partial Agonist | partial agonists; also recorded: κ agonists; also recorded: Agonist | No inhibition | No inhibition | – | – | 1/32/1 | – | – | approximately 10 times | –
C=CCN1CC[C@]23c4c5ccc(OC(=O)CCCCCCCCC(=O)Oc6ccc7c(c6)[C@@]68CCCC[C@H]6C(C7)N(CC6CCC6)CC8)c4O[C@H]2CCC[C@H]3[C@H]1C5 [compound 11, reference compound] | – | Partial Agonist | κ agonists; also recorded: Agonist | No inhibition | No inhibition | – | – | – | – | – | – | –
Oc1ccc2c(c1)[C@@]13CCCC[C@H]1[C@@H](C2)N(CC1CCC1)CC3 [Butorphan, butorphan] | 50 ± 2.5 | Partial Agonist | Agonist | – | – | – | – | – | – | 50 ± 2.6 % inhibition | – | 80 ± 6.8
CC(CCCCCCC(C)C(=O)Oc1ccc2c(c1)[C@@]13CCCC[C@H]1[C@@H](C2)N(CC1CCC1)CC3)C(=O)Oc1ccc2c(c1)[C@@]13CCCC[C@H]1[C@@H](C2)N(CC1CCC1)CC3 (stereo partly drawn) [4a, Bis((−)-N-cyclobutylmethylmorphinan-3-yl) 2,9-dimethyldecanedioate] | – | Partial Agonist | partial agonists; also recorded: κ agonists; also recorded: Agonist | No inhibition | No inhibition | – | – | – | – | – | approximately 10 times | –
